According to ChEMBL document CHEMBL1671691 (Antimicrob Agents Chemother, 2010):

Tests used:
Influenza A virus [1] = experiment: Antiviral activity against adamantane-resistant zanamivir-,oseltamivir-susceptible Influenza A virus (A/pdm/Mexico/4604/2009 (H1N1)) harboring M2 V28I, S31N mutant infected in MDCK cells assessed as inhibition of viral replication after 3 days by microscopic analysis using crystal violet stain; type: functional, organism-based, Influenza A virus (A/Mexico/4604/2009(H1N1))
Influenza A virus [2] = experiment: Antiviral activity against Influenza A virus (A/Washington/29/2009(H1N1)) harboring neuraminidase H275Y mutant infected in MDCK cells from Mill Hill assessed as inhibition of viral replication after 3 days by microscopic analysis using crystal violet stain; type: functional
Influenza A virus [3] = experiment: Antiviral activity against adamantane-, zanamivir-susceptible oseltamivir-resistant Influenza A virus (A/New Jersey/15/2007(H1N1)) harboring neuraminidase H274Y mutant infected in MDCK cells assessed as inhibition of viral replication after 3 days by microscopic analysis using crystal violet stain; type: functional, organism-based
Outline: (§1)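 Confluent MDCK-ATCC monolayers infected with virus diluted to give 15–45 plaques/well. Adsorption 1 h at 37°C without drug, then washed. Overlaid with 0.8% agarose in MEM containing drug plus TPCK-trypsin: 3 μg/ml for seasonal viruses, 2 μg/ml for 2009 A(H1N1). Incubated 3 days at 37°C, 5% CO2. Ethanol-fixed, crystal violet-stained, plaques counted. EC50 by curve fit; duplicates on three occasions, mean ± SD.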

Influenza A virus [4] = experiment: Antiviral activity against Influenza A virus (A/Washington/29/2009(H1N1)) harboring neuraminidase H275Y mutant infected in MDCK cells from ATCC assessed as inhibition of viral replication after 3 days by microscopic analysis using crystal violet stain; type: functional; outline: as §1
Influenza A virus [5] = experiment: Antiviral activity against adamantane-, oseltamivir-, zanamivir-resistant Influenza A virus (A/Idaho/01/2009(H1N1)) harboring neuraminidase H274Y mutant infected in MDCK cells assessed as inhibition of viral replication after 3 days by microscopic analysis using crystal violet stain; type: functional, organism-based, Influenza A virus (A/Idaho/01/2008(H1N1)); outline: as §1
Influenza A virus [6] = experiment: Antiviral activity against adamantane-resistant zanamivir-,oseltamivir-susceptible Influenza A virus (A/Wisconsin/16/2008(H1N1)) harboring neuraminidase H274Y mutant infected in MDCK cells assessed as inhibition of viral replication after 3 days by microscopic analysis using crystal violet stain; type: functional, organism-based; outline: as §1
Influenza A virus [7] = experiment: Antiviral activity against adamantane-resistant zanamivir-,oseltamivir-susceptible Influenza A virus (A/pdm/California/04/2009 (H1N1)) harboring M2 V28I, S31N mutant infected in MDCK cells assessed as inhibition of viral replication after 3 days by microscopic analysis using crystal violet stain; type: functional, organism-based, A/California/04/2009(H1N1)
Outline: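 Plaque reduction on confluent MDCK-ATCC monolayers: pretitrated virus (15–45 plaques per well) adsorbed 1 h at 37°C without drug, then washed with PBS. Agarose overlay (0.8%, in MEM) with drug added, 3 days at 37°C. Cells fixed with 70% ethanol, stained with crystal violet, plaques counted. EC50 from curve fitting, averaged over three separate experiments in duplicate, ± SD.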

Influenza A virus [8] = experiment: (§2) Antiviral activity against oseltamivir-susceptible zanamivir-, adamantane-resistant Influenza A virus (A/pdm/Illinois/10/2009(H1N1)) harboring M2 V28I, S31N mutant and neuraminidase H274Y mutant infected in MDCK cells assessed as inhibition of viral replication after 3 days by microscopic analysis using crystal violet stain; type: functional, organism-based, (A/Illinois/10/2009(H1N1))
Influenza A virus [9] = experiment: as §2, with “(A/pdm/Washington/29/2009 (H1N1))” for “(A/pdm/Illinois/10/2009(H1N1))”; type: functional, organism-based, Influenza A virus (A/Washington/29/2009(H1N1))
Influenza B virus [10] = experiment: Antiviral activity against oseltamivir-susceptible zanamivir-, adamantane-resistant Influenza B virus (B/Michigan/20/2005) harboring neuraminidase H274Y mutant infected in MDCK cells assessed as inhibition of viral replication after 3 days by microscopic analysis using crystal violet stain; type: functional, cell-based
Influenza A virus [11] = experiment: Antiviral activity against adamantane-, zanamivir-susceptible oseltamivir-resistant Influenza A virus (A/Georgia/20/2006(H1N1)) harboring neuraminidase H274Y mutant infected in MDCK cells assessed as inhibition of viral replication after 3 days by microscopic analysis using crystal violet stain; type: functional, organism-based; outline: as §1
Influenza A virus [12] = experiment: Antiviral activity against oseltamivir-susceptible zanamivir-, adamantane-resistant Influenza A virus (A/Texas/12/2007 (clone)(H3N2)) harboring neuraminidase E119V mutant and harboring M2 S31N mutant infected in MDCK cells assessed as inhibition of viral replication after 3 days by microscopic analysis using crystal violet stain; type: functional, organism-based, Influenza A virus (A/Texas/12/2007(H3N2))
Outline: (§3)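 MDCK-ATCC confluent monolayers infected with pretitrated virus (15–45 plaques per well), 1 h adsorption at 37°C, 5% CO2, without drug. Inoculum removed, PBS wash, then 0.8% agarose overlay in MEM with drug and 3 μg/ml TPCK-trypsin. 3 days at 37°C, ethanol fixation, crystal violet stain, plaques counted. EC50 by curve fit, mean of three experiments in duplicate ± SD.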

Influenza B virus [13] = experiment: Antiviral activity against oseltamivir-susceptible zanamivir-, adamantane-resistant Influenza B virus B/Memphis/20/1996 harboring neuraminidase R152K mutant infected in MDCK cells assessed as inhibition of viral replication after 3 days by microscopic analysis using crystal violet stain; type: functional, cell-based, B/Memphis/20/96
Influenza B virus [14] = experiment: microbe, parasite or virus in culture; settings: B/Memphis/20/96, MDCK, 72 h
Influenza A virus [15] = experiment: Antiviral activity against adamantane-, zanamivir-susceptible oseltamivir-resistant Influenza A virus (A/Florida/21/2008(H1N1)) harboring neuraminidase H274Y mutant infected in MDCK cells assessed as inhibition of viral replication after 3 days by microscopic analysis using crystal violet stain; type: functional, organism-based; outline: as §3
[16] = Antiviral activity against adamantane-, oseltamivir-, zanamivir-resistant Influenza B virus (B/Illinois/03/2008) harboring neuraminidase E119A mutant infected in MDCK cells assessed as inhibition of viral replication after 3 days by microscopic analysis using crystal violet stain; type: functional, cell-based; outline: as §1
Influenza A virus [17] = experiment: Antiviral activity against Influenza A virus (A/Illinois/10/2009(H1N1)) harboring neuraminidase H275Y mutant infected in MDCK cells from Mill Hill assessed as log reduction in viral titer at 1.6 uM after 24 hrs by immunofluorescent assay; type: functional
Outline: (§4)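 Yield reduction in MDCK-ATCC or MDCK-Mill Hill cells infected at MOI ∼0.01. Adsorption 1 h at 4°C, washed, then DMEM with 2 μg/ml TPCK-trypsin and drug. At 24 h, supernatants were titrated by immunofluorescent focus assay on MDCK cells with anti-NP monoclonals and FITC secondary. Titres as log10 FFU per 100 μl; detection limit <10 FFU. Quadruplicate, mean ± SD.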

Influenza A virus [18] = experiment: Antiviral activity against adamantane-susceptible zanamivir-, oseltamivir-resistant Influenza A virus (A/Santiago/5248/2008(H1N1)) harboring neuraminidase D198E mutant infected in MDCK cells assessed as inhibition of viral replication after 3 days by microscopic analysis using crystal violet stain; type: functional, organism-based
Influenza A virus [19] = experiment: Antiviral activity against Influenza A virus (A/Washington/29/2009(H1N1)) harboring neuraminidase H275Y mutant infected in MDCK cells from Mill Hill assessed as log reduction in viral titer at 1.6 uM after 24 hrs by immunofluorescent assay; type: functional; outline: as §4
[20] = Antiviral activity against adamantane-resistant zanamivir-,oseltamivir-susceptible Influenza B virus (B/Illinois/47/2005) infected in MDCK cells assessed as inhibition of viral replication after 3 days by microscopic analysis using crystal violet stain; type: functional, cell-based; settings: 72 h
Influenza A virus [21] = experiment: Antiviral activity against adamantane-resistant zanamivir-,oseltamivir-susceptible Influenza A virus (A/Massachusetts/03/2009(H3N2)) harboring M2 S31N mutant infected in MDCK cells assessed as inhibition of viral replication after 3 days by microscopic analysis using crystal violet stain; type: functional, organism-based; outline: as §1

Compound `NC(=O)c1nc(F)cnc1O` [FAVIPIRAVIR] has an EC50 (Influenza A virus [1]) of 1210 nM, a log10FFU (Influenza A virus [2]) of 6.32 and an EC50 (Influenza A virus [3]) of 4900 nM. The log10FFU (Influenza A virus [4]) was 0.78, the EC50 (Influenza A virus [5]) was 2930 nM and the EC50 (Influenza A virus [6]) was 2870 nM. It also gave an EC50 (Influenza A virus [7]) of 1970 nM, an EC50 (Influenza A virus [8]) of 22500 nM and an EC50 (Influenza A virus [9]) of 6620 nM. For the same compound, the EC50 (Influenza B virus [10]) was 5030 nM, the EC50 (Influenza A virus [11]) was 2550 nM and the EC50 (Influenza A virus [12]) was 5220 nM. For the same compound, the EC50 (Influenza B virus [13]) was 570 nM, the EC50 (Influenza B virus [14]) was 1210 nM and the EC50 (Influenza A virus [15]) was 1590 nM. The EC50 [16] was 3000 nM, the log10FFU (Influenza A virus [17]) was 4.5 and the EC50 (Influenza A virus [18]) was 4700 nM. The log10FFU (Influenza A virus [19]) was 5.4, the EC50 [20] was 4010 nM and the EC50 (Influenza A virus [21]) was 4200 nM.
